Data from ChEMBL document CHEMBL3769318, “The Rational Design of Selective Benzoxazepin Inhibitors of the α-Isoform of Phosphoinositide 3-Kinase Culminating in the Identification of (S)-2-((2-(1-Isopropyl-1H-1,2,4-triazol-5-yl)-5,6-dihydrobenzo[f]imidazo[1,2-d][1,4]oxazepin-9-yl)oxy)propanamide (GDC-0326)” (J Med Chem, 2016).
Values after ≈ are worked out from the molar mass of the structure shown.

Assays:
Canis familiaris [1] = test: Oral bioavailability in Beagle dog at 2 mg/kg; assay type: ADME, organism-based, Canis lupus familiaris; settings: in vivo
Summary of the method: (§1)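 Single oral dose at 2 mg/kg in 0.5% methylcellulose with 0.2% Tween 80, given to beagle dogs or male cynomolgus monkeys; the IV reference was 1 mg/kg in 60% PEG400/10% ethanol.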

[2] = Cmax in Sprague-Dawley rat at 5 mg/kg, po; assay type: ADME, organism-based; design: dose 5 mg/kg, route oral; settings: in vivo
Summary of the method: (§2)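 Male Sprague-Dawley rats dosed PO at 5 mg/kg in 0.5% methylcellulose/0.2% Tween 80 (MCT); the IV reference arm was 1 mg/kg in 60% PEG400/10% ethanol.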

Cytochrome P450 3A4 = Cytochrome P450 3A4 (Homo sapiens, UniProt P08684); test: Inhibition of CYP3A4 (unknown origin); assay type: ADME
Cytochrome P450 3A4, sequence (P08684 whole entry): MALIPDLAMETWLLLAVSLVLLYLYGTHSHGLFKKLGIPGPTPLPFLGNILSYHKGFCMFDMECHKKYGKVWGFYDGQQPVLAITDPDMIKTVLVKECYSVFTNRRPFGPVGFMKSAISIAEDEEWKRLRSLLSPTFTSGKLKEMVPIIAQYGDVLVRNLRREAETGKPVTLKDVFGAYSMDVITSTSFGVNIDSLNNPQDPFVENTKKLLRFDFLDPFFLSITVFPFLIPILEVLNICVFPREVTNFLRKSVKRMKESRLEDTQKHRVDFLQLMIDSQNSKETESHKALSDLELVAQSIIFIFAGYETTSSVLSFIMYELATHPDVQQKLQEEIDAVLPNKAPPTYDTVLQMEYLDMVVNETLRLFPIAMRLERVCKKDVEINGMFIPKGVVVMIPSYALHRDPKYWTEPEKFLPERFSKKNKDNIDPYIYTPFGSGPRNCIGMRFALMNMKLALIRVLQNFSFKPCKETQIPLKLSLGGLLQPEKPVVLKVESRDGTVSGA

[3] = Cmax in NCR nude mouse at 25 mg/kg, po; assay type: ADME, organism-based; design: dose 25 mg/kg, route oral; settings: in vivo
[4] = Plasma protein binding in Sprague-Dawley rat at 5 uM after 4 hrs by LC-MS/MS analysis; assay type: ADME, cell-free; settings: read-out: PPB (converted)
Summary of the method: (§3)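 Equilibrium dialysis of pooled plasma (n ≥ 3) spiked with compound at 5 µM total against PBS pH 7.4, 37 °C, 5% CO2, for 4 h; plasma and buffer concentrations measured by LC-MS/MS; percent unbound calculated as buffer/plasma ×100.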

[5] = Antiproliferative activity against human MCF7-neo/Her2 cells after 3 days by luminescence plate reader method; assay type: functional, cell-based; settings: 72 h
Homo sapiens = test: Antitumor activity against human MCF7-neo/Her2 cells xenografted in po dosed nude mouse assessed as tumor growth inhibition administered daily for 21 days; assay type: functional, organism-based
Summary of the method: (§4)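 MCF7-neo/HER2 breast cancer xenografts grown in nude mice; daily oral dosing for 21 days in 0.5% methylcellulose/0.2% Tween-80 vehicle at 0.78–25 mg/kg, 10 animals per group; fitted tumor volumes compared against vehicle-treated mice to give tumor growth inhibition.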

[6] = Clearance in Sprague-Dawley rat at 1 mg/kg, iv; assay type: ADME, organism-based; settings: in vivo
[7] = Antitumor activity against human KPL4 cells xenografted in SCID beige mouse assessed as tumor growth inhibition at 0.78 mg/kg, po qd for 21 days; assay type: functional; settings: 504 h, read-out: TGI
Summary of the method: (§5)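 KPL-4 breast cancer xenografts grown in scid beige mice; oral dosing once daily for 21 days in MCT vehicle (0.5% methylcellulose/0.2% Tween-80) at 0.78–25 mg/kg, 10 animals per group; tumor volumes fitted and tumor growth inhibition calculated versus vehicle-treated mice.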

Cytochrome P450 2C19 = Cytochrome P450 2C19 (Homo sapiens, UniProt P33261); test: Inhibition of CYP2C19 (unknown origin); assay type: ADME
Cytochrome P450 2C19, sequence (P33261 whole entry): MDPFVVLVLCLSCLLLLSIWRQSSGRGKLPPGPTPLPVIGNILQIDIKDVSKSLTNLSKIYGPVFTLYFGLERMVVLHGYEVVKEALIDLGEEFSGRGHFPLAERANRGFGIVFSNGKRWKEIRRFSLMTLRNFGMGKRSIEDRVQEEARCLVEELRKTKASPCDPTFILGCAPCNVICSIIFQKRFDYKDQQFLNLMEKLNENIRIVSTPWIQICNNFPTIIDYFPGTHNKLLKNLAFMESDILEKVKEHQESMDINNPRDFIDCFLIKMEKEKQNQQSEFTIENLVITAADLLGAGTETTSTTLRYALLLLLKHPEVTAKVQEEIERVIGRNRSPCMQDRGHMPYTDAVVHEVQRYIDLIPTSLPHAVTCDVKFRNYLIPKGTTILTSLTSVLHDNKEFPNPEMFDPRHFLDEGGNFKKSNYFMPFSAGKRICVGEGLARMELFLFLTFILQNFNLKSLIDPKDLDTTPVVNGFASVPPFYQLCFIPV

[8] = AUC in Sprague-Dawley rat at 5 mg/kg, po; assay type: ADME, organism-based; settings: in vivo; summary of the method: as §2
Mus musculus [9] = test: Volume of distribution at steady state in NCR nude mouse at 1 mg/kg, iv; settings: in vivo
[10] = AUC in NCR nude mouse at 25 mg/kg, po; assay type: ADME, organism-based; settings: in vivo
[11] = Cytotoxicity against human KPL4 cells after 4 days by luminescence plate reader method; assay type: functional, cell-based; settings: KPL4, 96 h
[12] = Antitumor activity against human MCF7-neo/Her2 cells xenografted in mouse assessed as tumor growth inhibition at 12.5 mg/kg, po qd for 21 days; assay type: functional; settings: 504 h, read-out: TGI; summary of the method: as §4
[13] = Antitumor activity against human KPL4 cells xenografted in SCID beige mouse assessed as tumor growth inhibition at 12.5 mg/kg, po qd for 21 days; assay type: functional; settings: 504 h, read-out: TGI; summary of the method: as §5
[14] = Oral bioavailability in NCR nude mouse at 25 mg/kg; assay type: ADME, organism-based; settings: in vivo
[15] = Plasma protein binding in CD-1 mouse at 5 uM after 4 hrs by LC-MS/MS analysis; assay type: ADME, cell-free; settings: CD-1, mouse, read-out: PPB (converted); summary of the method: as §3
[16] = Clearance in Cynomolgus monkey at 1 mg/kg, iv; assay type: ADME, organism-based, Macaca fascicularis; settings: in vivo
[17] = Apparent permeability from apical to basolateral side in MDCK cells; assay type: ADME, cell-based, Canis lupus familiaris; settings: dog
Cytochrome P450 1A2 = target: T1, Cytochrome P450 1A2 (Homo sapiens, UniProt P05177); test: Inhibition of CYP1A2 (unknown origin); assay type: ADME
T1 sequence (P05177 whole entry): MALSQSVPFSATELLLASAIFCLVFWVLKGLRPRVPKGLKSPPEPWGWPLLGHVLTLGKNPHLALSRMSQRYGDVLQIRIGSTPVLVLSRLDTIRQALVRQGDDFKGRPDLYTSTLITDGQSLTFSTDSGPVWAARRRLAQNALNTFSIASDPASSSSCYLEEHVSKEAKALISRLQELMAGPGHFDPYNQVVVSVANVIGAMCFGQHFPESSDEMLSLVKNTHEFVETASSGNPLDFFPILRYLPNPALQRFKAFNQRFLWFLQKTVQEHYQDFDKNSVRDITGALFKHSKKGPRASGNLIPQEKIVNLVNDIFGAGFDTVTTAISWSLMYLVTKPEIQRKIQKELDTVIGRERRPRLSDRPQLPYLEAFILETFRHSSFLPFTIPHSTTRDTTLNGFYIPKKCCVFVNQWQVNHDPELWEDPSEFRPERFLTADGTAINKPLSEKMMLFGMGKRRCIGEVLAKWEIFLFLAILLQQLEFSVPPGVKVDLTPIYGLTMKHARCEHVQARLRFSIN

[18] = Oral bioavailability in Cynomolgus monkey at 2 mg/kg; assay type: ADME, organism-based, Macaca fascicularis; settings: in vivo; summary of the method: as §1
[19] = Cmax in Beagle dog at 2 mg/kg, po; assay type: ADME, organism-based, Canis lupus familiaris; design: dose 2 mg/kg, route oral; settings: in vivo; summary of the method: as §1
[20] = Thermodynamic solubility of compound at pH 7.4; assay type: physicochemical; settings: buffer, read-out: Therm_solubility
[21] = Volume of distribution at steady state in Sprague-Dawley rat at 1 mg/kg, iv; assay type: ADME, organism-based; settings: in vivo, read-out: Vdss
Cytochrome P450 2D6 = Cytochrome P450 2D6 (Homo sapiens, UniProt P10635); test: Inhibition of CYP2D6 (unknown origin); assay type: ADME
Cytochrome P450 2D6, sequence (P10635 whole entry): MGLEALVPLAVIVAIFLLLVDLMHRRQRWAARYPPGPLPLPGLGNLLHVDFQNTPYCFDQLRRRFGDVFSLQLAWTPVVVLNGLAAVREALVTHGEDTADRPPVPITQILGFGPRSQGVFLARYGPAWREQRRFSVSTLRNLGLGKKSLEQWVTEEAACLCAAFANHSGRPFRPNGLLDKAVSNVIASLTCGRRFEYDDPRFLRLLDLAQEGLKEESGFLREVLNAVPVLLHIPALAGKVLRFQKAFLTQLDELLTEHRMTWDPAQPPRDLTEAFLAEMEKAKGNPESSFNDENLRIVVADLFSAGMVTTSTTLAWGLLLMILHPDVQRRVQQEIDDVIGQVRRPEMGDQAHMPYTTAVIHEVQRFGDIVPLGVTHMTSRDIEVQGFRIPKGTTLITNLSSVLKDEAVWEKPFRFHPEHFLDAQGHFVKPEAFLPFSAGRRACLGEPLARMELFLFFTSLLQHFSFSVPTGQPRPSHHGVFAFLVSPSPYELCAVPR

Mus musculus [22] = test: Decrease in phosphorylated Akt in mouse xenografted with human MCF7-neo/Her2 cells at 6.25 mg/kg administered as single dose after 1 hr by immunoassay; assay type: functional
Summary of the method: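 Mice bearing MCF7-neo/HER2 tumors given a single oral dose in MCT vehicle; tumors collected 1 h later. Phospho-Akt Ser473 and total Akt measured by Mesoscale Discovery immunoassay and expressed as pAkt/tAkt relative to vehicle; four animals per group; unbound plasma drug measured at the same time.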

Canis familiaris [23] = test: AUC in Beagle dog at 2 mg/kg, po; assay type: ADME, organism-based, Canis lupus familiaris; settings: in vivo
[24] = Clearance in NCR nude mouse at 1 mg/kg, iv; assay type: ADME, organism-based; settings: in vivo
[25] = AUC in Cynomolgus monkey at 2 mg/kg, po; assay type: ADME, organism-based, Macaca fascicularis; settings: in vivo
[26] = Volume of distribution at steady state in Beagle dog at 1 mg/kg, iv; assay type: ADME, organism-based, Canis lupus familiaris; settings: in vivo, read-out: Vdss
[27] = target: Phosphatidylinositol 4-phosphate 3-kinase C2 domain-containing subunit beta (Homo sapiens) (UniProt O00750); test: Inhibition of PI3KC2b (unknown origin) at 1 uM
Phosphatidylinositol 4-phosphate 3-kinase C2 domain-containing subunit beta (Homo sapiens), sequence (O00750 whole entry, the tested form may be a part): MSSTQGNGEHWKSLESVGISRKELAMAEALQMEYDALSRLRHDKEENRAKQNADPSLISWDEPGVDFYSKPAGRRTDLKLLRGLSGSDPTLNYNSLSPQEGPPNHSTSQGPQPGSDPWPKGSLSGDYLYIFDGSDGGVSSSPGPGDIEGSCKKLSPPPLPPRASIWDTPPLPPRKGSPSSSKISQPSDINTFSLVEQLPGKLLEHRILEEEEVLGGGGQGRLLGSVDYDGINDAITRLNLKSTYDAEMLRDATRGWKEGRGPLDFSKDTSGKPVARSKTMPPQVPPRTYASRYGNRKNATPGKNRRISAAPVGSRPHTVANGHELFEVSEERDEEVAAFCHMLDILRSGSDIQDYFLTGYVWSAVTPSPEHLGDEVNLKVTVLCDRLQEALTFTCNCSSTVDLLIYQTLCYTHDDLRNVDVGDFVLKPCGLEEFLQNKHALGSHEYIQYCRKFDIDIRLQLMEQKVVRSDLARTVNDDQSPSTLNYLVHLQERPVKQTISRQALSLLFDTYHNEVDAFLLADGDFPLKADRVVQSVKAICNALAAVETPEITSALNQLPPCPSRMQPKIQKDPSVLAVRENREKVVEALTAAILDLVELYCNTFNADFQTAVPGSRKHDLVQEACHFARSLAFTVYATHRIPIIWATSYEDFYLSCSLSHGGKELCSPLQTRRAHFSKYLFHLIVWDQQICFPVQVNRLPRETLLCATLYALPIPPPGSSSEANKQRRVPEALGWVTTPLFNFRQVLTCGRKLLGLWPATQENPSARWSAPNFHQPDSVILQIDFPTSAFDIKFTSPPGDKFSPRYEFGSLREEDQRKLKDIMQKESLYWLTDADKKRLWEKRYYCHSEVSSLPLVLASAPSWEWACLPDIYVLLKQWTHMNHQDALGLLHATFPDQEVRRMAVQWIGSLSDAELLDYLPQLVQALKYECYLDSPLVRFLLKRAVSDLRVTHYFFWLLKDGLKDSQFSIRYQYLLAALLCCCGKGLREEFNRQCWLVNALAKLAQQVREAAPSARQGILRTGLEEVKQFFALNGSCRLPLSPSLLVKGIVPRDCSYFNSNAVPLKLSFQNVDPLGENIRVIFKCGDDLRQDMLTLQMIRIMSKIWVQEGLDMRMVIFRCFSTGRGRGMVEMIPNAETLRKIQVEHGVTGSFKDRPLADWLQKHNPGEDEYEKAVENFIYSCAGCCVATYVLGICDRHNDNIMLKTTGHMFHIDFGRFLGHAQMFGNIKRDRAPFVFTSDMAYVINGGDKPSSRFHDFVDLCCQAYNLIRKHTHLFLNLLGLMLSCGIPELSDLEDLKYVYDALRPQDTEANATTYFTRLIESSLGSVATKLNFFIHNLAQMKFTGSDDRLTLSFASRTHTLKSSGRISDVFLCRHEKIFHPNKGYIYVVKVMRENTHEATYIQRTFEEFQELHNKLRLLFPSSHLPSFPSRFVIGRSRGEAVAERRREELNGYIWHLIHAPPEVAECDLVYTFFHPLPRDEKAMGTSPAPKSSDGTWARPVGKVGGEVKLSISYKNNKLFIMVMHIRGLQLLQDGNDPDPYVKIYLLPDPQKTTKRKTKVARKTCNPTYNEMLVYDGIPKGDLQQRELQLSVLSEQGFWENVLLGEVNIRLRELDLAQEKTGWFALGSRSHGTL
Summary of the method: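 Kinase panel screen of 235 kinases at Invitrogen with compound at 1 µM; read-out was percent inhibition.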

[28] = Antitumor activity against human KPL4 cells xenografted in SCID beige mouse assessed as tumor growth inhibition at 3.25 mg/kg, po qd for 21 days; assay type: functional; settings: 504 h, read-out: TGI; summary of the method: as §5
Mus musculus [29] = test: Toxicity in SCID beige mouse xenografted with human KPL4 cells assessed as body weight loss upto 12.5 mg/kg, po; assay type: organism-based; settings: in vivo
[30] = Plasma protein binding in Beagle dog at 5 uM after 4 hrs by LC-MS/MS analysis; assay type: ADME, cell-free, Canis lupus familiaris; settings: read-out: PPB (converted); summary of the method: as §3

## CC(C)n1ncnc1-c1cn2c(n1)-c1ccc(O[C@@H](C)C(N)=O)cc1OCC2
Canis familiaris [1]
  F: 100%
[2]
  Cmax: 5.4 µM
Cytochrome P450 3A4
  IC50: > 10 µM
[3]
  Cmax: 31 µM
[4]
  fraction unbound at 4 h, 5 µM: 0.37
[5]
  EC50: 0.1 µM
Homo sapiens
  Activity: Dose-dependent effect
[6]
  clearance: 0.6 L/h/kg
[7]
  inhibition in vivo at 0.78 mg/kg: 73%
Cytochrome P450 2C19
  IC50: > 10 µM
[8]
  AUC: 25.4 µM·h
Mus musculus [9]
  Vdss: 0.6 L/kg
[10]
  AUC: 74 µM·h
[11]
  EC50: 0.06 µM
[12]
  inhibition in vivo at 12.5 mg/kg: 110%
[13]
  inhibition in vivo at 12.5 mg/kg: 121%
[14]
  bioavailability: 55%
[15]
  fraction unbound at 4 h, 5 µM: 0.6
[16]
  clearance: 0.78 L/h/kg
[17]
  Papp A→B: 130 nm/s
Cytochrome P450 1A2
  IC50: > 10 µM
[18]
  bioavailability: 72%
[19]
  Cmax: 2.1 µM
[20]
  solubility thermodynamic: 0.082 mg/mL (≈ 214 µM)
[21]
  Vd: 1.5 L/kg
Cytochrome P450 2D6
  IC50: > 10 µM
Mus musculus [22]
  inhibition in vivo at 6.25 mg/kg: 78%
Canis familiaris [23]
  AUC: 2.4 µM·h
[24]
  clearance: 0.48 L/h/kg
[25]
  AUC: 4.8 µM·h
[26]
  Vd: 2.5 L/kg
[27]
  inhibition: 61%
[28]
  inhibition in vivo at 3.25 mg/kg: 97%
Mus musculus [29]
  Activity: < 10%
[30]
  fraction unbound at 4 h, 5 µM: 0.62
